The species entered for this assay is Cavia porcellus. Kind of assay: Beta-Funaltrexamine antagonism of morphine agonism in the presence of compound was determined in Guinea pig ileum at concentration of 20 nM. The assay is classed as functional. The procedure, abridged:
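Guinea pig ileum protection assay. The protector was added to the tissue 10 min before 20 nM β-FNA, which was applied for 30 min. The tissue was then washed 30 times with intermittent chasing by 500 nM naloxone. The result is the morphine IC50 in treated tissue divided by the morphine IC50 in control tissue of the same preparation, given with SE and n.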

SMILES strings stand for the structures.

As for `O=C1CC[C@@]2(O)[C@H]3Cc4ccc(O)c5c4[C@@]2(CCN3CC2CC2)[C@H]1O5` [NALTREXONE], the IC50 ratio is recorded as 2.1.

These data come from ChEMBL document CHEMBL1123355, “Activity of N-methyl-alpha- and -beta-funaltrexamine at opioid receptors” (1986).
